SMILES strings stand for the structures.

The target in one data set is LAT1 (Homo sapiens, UniProt Q01650). The data set can be described thus: Inhibition of DOX or Asp-DOX uptake into S2-LAT1 cells by amino acids. The note with it: 100 μmol/L amino acid, 2 min; for Inhibition of the uptake of Asp-DOX by amino acids: 20 μmol/L Asp-DOX; for Inhibition of the uptake of DOX by amino acids: 20 μmol/L DOX. The data set is classed as cell-based. Put shortly:
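S2-LAT1 cells incubated 2 min with 20 μmol/L test compound, with or without 100 μmol/L Leu, Met, Phe, Asp, Glu or Gly. Uptake stopped by three cold DPBS washes. Internalised drug extracted with methanol and quantified by HPLC.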

The test system of data set [1] is H1299 (human non-small cell lung carcinoma cell line). The data set can be described thus: MTT cytotoxicity, H1299. In kind it is cell-based. The note with it: 48 h. The gist of the method: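 Cells maintained in DMEM or RPMI-1640 with 10% FBS, penicillin and streptomycin at 37°C, 5% CO2. Seeded at 2000–4000 cells/well and grown 48 h, then exposed to test compound at 10, 20 or 50 μg/mL for 48 h. MTT (5 mg/mL stock, 20 μL per 100 μL) added for 2 h; absorbance read at 492 nm. Six repeats; inhibition rate computed from mean values.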

The next data set deals with HepG2 tumors. The data set can be described thus: Biodistribution in HepG2 tumor-bearing mice. The following applies: HepG2 models; DOX-treated versus Asp-DOX-treated mice; 5 mg/kg i.v.; 1 h. In kind it is in vivo. Put shortly: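 Male nude mice ([…], 4 weeks, 18–22 g) implanted s.c. above the right femoral joint with 1.0 × 107 HepG2, HCT116 or H1299 cells in 0.1 mL PBS, 3–5 per line. On day 20, with tumours about 100 mm3, 5 mg/kg given i.v. Killed 1 h later; tissues frozen in liquid nitrogen. Homogenates extracted twice with methanol (1-naphthol internal standard) for HPLC/MS; reported as % injected dose/g tissue.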

A further data set concerns H1299 (LAT1-negative). The data set can be described thus: Cellular uptake in vitro, H1299. In kind it is cell-based, human. The note with it: 2 h. The gist of the method:
(§1)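 HepG2 or H1299 cells seeded at 1.5 × 10^5/well and grown 48 h. Then exposed to test compound at 0, 10, 20 or 50 μg/mL in serum-free medium for 2 h at 37°C, 5% CO2. Rinsed three times with cold DPBS and imaged by fluorescence (excitation 475 nm, 580 nm). Cells then extracted with methanol and sonicated 10 min; supernatant quantified by HPLC/MS.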

Data set [2] relates to H1299 tumors. The data set can be described thus: Biodistribution in H1299 tumor-bearing mice. The data set is classed as in vivo. The following applies: H1299 models; DOX versus Asp-DOX; 5 mg/kg i.v.; 1 h.
Data set [3] in a line: Pharmacokinetics in healthy mice. In kind it is in vivo. The gist of the method: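 Healthy mice dosed 5 mg/kg via tail vein. Retrobulbar blood taken at 0, 2, 5, 10, 15, 30 min, 1, 2 and 4 h, mixed with 0.5 mM EDTA-PBS and spun at 1750 g for 15 min. Supernatant extracted with methanol, dried under nitrogen, reconstituted in mobile phase and analysed by HPLC. AUC0−t by non-compartmental i.v. bolus model.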

In data set [4] the test system is MDR1-overexpressing MDCK cells. Nature of the data set: Bidirectional transport assay. In kind it is in vitro ADME. The note with it: 50 μg/mL. Put shortly: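 MDCK-MDR1 cells grown in high-glucose DMEM with 10% FBS. Seeded at 2 × 10^5 cells per 1.12 cm2 on polycarbonate Transwell inserts (0.4-μm pores) and used after about 7 days. TEER checked first. After 20 min equilibration in HBSS with 25 mM HEPES, 50 μg/mL test compound was added to the apical or basolateral donor side at 37°C with 60 rpm shaking. Receiver sampled at 60 min for HPLC-fluorescence. PDR = Papp(B–A)/Papp(A–B); n = 3.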

A further data set relates to HepG2 (LAT1-positive). Nature of the data set: Cellular uptake in vitro, HepG2. The data set is classed as cell-based, human. The note with it: 2 h. Put shortly: as §1
For data set [5], the system named is H1299 tumors. The data set can be described thus: Therapy study, H1299 tumor model. In kind it is in vivo, mice. The note with it: 5 mg/kg i.v. twice a week. Put shortly:
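Nude mice bearing s.c. HepG2 or H1299 xenografts, set up as in the biodistribution model, split into three groups once tumours reached 100 mm3. Groups given saline, doxorubicin or test compound at 5 mg/kg i.v. twice a week. Tumours measured twice weekly; volume = length × width²/2; volumes compared after 21 days of treatment.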

Chain of LAT1 (Q01650 whole entry): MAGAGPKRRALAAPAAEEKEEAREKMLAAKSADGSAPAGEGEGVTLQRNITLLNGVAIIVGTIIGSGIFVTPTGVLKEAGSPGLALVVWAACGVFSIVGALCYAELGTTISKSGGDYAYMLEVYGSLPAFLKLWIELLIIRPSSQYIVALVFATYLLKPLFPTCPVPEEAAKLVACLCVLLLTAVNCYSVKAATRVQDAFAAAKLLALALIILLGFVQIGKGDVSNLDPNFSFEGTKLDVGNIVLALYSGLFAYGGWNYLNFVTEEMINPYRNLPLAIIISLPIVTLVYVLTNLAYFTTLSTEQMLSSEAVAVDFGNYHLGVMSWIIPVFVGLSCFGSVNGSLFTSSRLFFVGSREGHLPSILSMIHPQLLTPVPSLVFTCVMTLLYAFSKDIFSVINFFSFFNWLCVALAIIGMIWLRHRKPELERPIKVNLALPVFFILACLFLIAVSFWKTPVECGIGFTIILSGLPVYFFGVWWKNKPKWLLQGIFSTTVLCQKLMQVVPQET
Chain of LAT1 (P08195 102-630 partner): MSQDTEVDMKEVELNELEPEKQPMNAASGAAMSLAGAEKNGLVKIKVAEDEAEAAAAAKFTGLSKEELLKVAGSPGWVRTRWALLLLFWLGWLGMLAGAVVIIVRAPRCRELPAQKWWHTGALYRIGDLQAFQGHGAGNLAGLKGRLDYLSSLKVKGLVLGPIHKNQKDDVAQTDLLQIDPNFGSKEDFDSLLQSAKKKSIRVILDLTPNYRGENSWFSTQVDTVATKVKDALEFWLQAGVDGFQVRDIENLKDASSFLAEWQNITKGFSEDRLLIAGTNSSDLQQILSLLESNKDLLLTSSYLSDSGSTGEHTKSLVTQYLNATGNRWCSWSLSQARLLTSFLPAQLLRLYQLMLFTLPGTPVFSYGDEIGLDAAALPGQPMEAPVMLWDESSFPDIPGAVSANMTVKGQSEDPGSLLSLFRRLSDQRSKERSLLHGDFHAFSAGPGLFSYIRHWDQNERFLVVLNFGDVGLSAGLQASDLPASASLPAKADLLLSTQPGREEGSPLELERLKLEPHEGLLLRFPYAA

As to `C[C@H](N)C(=O)O` [Ala], on LAT1, the “Inhibition of the uptake of Asp-DOX by amino acids” value (“Inhibition of the uptake of Asp-DOX” for short) is recorded as “no inhibition” and the “Inhibition of the uptake of DOX by amino acids” value (from here on “Inhibition of the uptake of DOX”) is on record as “neither 100 μmol/L Leu, Met, or Phe, nor 100 μmol/L Ala, Glu, or Gly inhibited”.

In turn, `COc1cccc2c1C(=O)c1c(O)c3c(c(O)c1C2=O)C[C@@](O)(C(=O)CO)C[C@@H]3O[C@H]1C[C@H](N)[C@H](O)[C@H](C)O1` [DOX, doxorubicin] returned an IC50 in [1] of 36.51 μg/ml μg/mL. In addition, the “Drug levels in heart, liver, and lung” value in the data set on HepG2 tumors was “significantly higher”. Moreover, the Uptake with H1299 (LAT1-negative) (dose 10 μg/mL) worked out at 0.20 ± 0.059 µg/mL; in the data set with H1299 (LAT1-negative) (dose 20 μg/mL), 0.33 ± 0.019 µg/mL; with H1299 (LAT1-negative) (dose 50 μg/mL), 0.69 ± 0.055 µg/mL; with HepG2 (LAT1-positive) (dose 10 μg/mL), 0.21 ± 0.030 µg/mL; in the data set with HepG2 (LAT1-positive) (dose 20 μg/mL), 0.44 ± 0.032 µg/mL; in the data set on HepG2 (LAT1-positive) (dose 50 μg/mL), 0.70 ± 0.079 µg/mL. Moreover, the “Drug levels in tissues” value in the data set with H1299 tumors [2] is “higher than that of Asp-DOX in all tissues”. For the same compound, in data set [3] (5 mg/kg i.v. (tail vein), blood), the t1/2 is reported as 15.12 min. Also, the “AUC0−t” value in data set [3] (5 mg/kg i.v., 0-4 h) was 158.894 µg·min/mL. Moreover, the “PDR (efflux rate, Papp(B–A):Papp(A–B))” value in [4] was 13.01 ± 1.425. In data set [4] (apical to basolateral, 60 min), the “Papp A–B” value was 0.53 ± 0.093 10^−6 cm/s. Moreover, the “Papp B–A” value in data set [4] (basolateral to apical, 60 min) is 6.63 ± 0.328 10^−6 cm/s. Also, in the data set on H1299 tumors [5], the Antitumor effect result is “stronger than that of Asp-DOX and saline”.

With `N[C@@H](CCC(=O)O)C(=O)O` [Glu], on LAT1, the “Inhibition of the uptake of Asp-DOX” value was “no inhibition” and the “Inhibition of the uptake of DOX” value is recorded as “neither 100 μmol/L Leu, Met, or Phe, nor 100 μmol/L Ala, Glu, or Gly inhibited”.

Regarding `NCC(=O)O` [Gly], at LAT1, the “Inhibition of the uptake of Asp-DOX” value is “no inhibition” and the “Inhibition of the uptake of DOX” value is reported as “neither 100 μmol/L Leu, Met, or Phe, nor 100 μmol/L Ala, Glu, or Gly inhibited”.

With `CC(C)C[C@H](N)C(=O)O` [Leu, leucine], on LAT1, the “Inhibition of the uptake of Asp-DOX” value was “strongly inhibited” and the “Inhibition of the uptake of DOX” value is “neither 100 μmol/L Leu, Met, or Phe, nor 100 μmol/L Ala, Glu, or Gly inhibited”.

Take `CSCC[C@H](N)C(=O)O` [Met, methionine]: at LAT1, the “Inhibition of the uptake of Asp-DOX” value is reported as “strongly inhibited” and the “Inhibition of the uptake of DOX” value is recorded as “neither 100 μmol/L Leu, Met, or Phe, nor 100 μmol/L Ala, Glu, or Gly inhibited”.

On to `N[C@@H](Cc1ccccc1)C(=O)O` [Phe, phenylalanine], for which, at LAT1, the “Inhibition of the uptake of Asp-DOX” value is given as “strongly inhibited” and the “Inhibition of the uptake of DOX” value is “neither 100 μmol/L Leu, Met, or Phe, nor 100 μmol/L Ala, Glu, or Gly inhibited”.

These data come from publication PMC4471785 (Cancer Science, 2015).
